From ChEMBL document CHEMBL4304743, “Discovery of ( E)- N1-(3-Fluorophenyl)- N3-(3-(2-(pyridin-2-yl)vinyl)-1 H-indazol-6-yl)malonamide (CHMFL-KIT-033) as a Novel c-KIT T670I Mutant Selective Kinase Inhibitor for Gastrointestinal Stromal Tumors (GISTs)” (J Med Chem, 2019)

What was measured:
[1] = Antiproliferative activity in mouse BAF3 cells after 72 hrs by CCK8 assay; format: cell-based
Outline: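 IL-3-independent BaF3 cells carrying tel-c-KIT constructs, grown in RPMI 1640 with 10% FBS. Cells at 1.5-5 × 10^4 cells/mL mixed directly with serial compound dilutions, 72 h at 37 °C, 5% CO2. CCK-8 read-out at 450 nm, normalized to DMSO; GI50 by curve fitting.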

[2] = molecular target: Mast/stem cell growth factor receptor Kit (Homo sapiens, UniProt P10721); assay: Inhibition of wild type TEL fused c-KIT (unknown origin) transfected in mouse BAF3 cells assessed as growth inhibition after 72 hrs by CCK8 assay; format: cell-based; settings: baf3, 72 h
Chain of Mast/stem cell growth factor receptor Kit (P10721 whole entry, the tested form may be a part): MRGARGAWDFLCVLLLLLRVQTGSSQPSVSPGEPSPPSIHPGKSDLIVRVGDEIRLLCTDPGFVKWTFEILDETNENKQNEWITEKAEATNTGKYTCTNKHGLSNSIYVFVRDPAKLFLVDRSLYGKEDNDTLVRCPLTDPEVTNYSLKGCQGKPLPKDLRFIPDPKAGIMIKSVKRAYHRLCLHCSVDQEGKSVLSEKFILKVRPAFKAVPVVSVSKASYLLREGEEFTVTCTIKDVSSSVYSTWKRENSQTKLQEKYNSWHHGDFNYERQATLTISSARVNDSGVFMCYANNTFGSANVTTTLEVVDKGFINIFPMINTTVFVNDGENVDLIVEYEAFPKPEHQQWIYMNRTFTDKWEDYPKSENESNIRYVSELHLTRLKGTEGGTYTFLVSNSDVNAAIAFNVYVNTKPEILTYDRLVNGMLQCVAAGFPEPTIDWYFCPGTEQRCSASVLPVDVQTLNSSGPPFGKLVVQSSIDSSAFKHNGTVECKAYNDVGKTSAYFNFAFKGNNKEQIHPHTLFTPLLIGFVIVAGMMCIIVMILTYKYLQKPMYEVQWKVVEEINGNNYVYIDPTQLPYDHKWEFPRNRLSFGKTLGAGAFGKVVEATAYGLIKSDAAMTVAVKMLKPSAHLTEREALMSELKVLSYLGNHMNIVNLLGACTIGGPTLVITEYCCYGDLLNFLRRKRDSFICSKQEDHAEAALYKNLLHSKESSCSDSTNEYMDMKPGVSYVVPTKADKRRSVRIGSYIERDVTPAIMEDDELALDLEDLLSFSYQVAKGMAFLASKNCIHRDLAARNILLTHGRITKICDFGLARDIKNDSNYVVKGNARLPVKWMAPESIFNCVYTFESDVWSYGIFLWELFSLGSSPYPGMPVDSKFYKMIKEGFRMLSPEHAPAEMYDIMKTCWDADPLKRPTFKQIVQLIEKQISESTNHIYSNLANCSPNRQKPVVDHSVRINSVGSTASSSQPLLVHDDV
Outline: (§1)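 IL-3 independent BaF3 cells stably expressing tel-c-KIT wt or tel-c-KIT T670I, grown in RPMI 1640 with 10% FBS, 2% L-glutamine, 37 °C, 5% CO2. Suspension cells at 1.5 to 5 × 10^4 cells/mL mixed with serial compound dilutions and incubated 72 h. Viability read by CCK-8 absorbance at 450 nm, normalized to DMSO; GI50 from curve fit. Selectivity is wt GI50 over T670I GI50.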

[3] = tested on: Mast/stem cell growth factor receptor Kit (Homo sapiens), P10721 [T670I]; assay: Inhibition of TEL fused c-KIT T670I mutant (unknown origin) transfected in mouse BAF3 cells assessed as growth inhibition after 72 hrs by CCK8 assay; format: cell-based
Chain of Mast/stem cell growth factor receptor Kit (Homo sapiens), P10721 [T670I] (P10721 whole entry T670I, the tested form may be a part): as the sequence (P10721 whole entry, the tested form may be a part) above, with T670I counted along it
Outline: (§2)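 Tel-c-KIT-transformed BaF3 lines (IL-3 independent) kept in RPMI 1640 with 10% FBS, 2% L-glutamine and pen/strep. Cells at 1.5 to 5 × 10^4 cells/mL mixed with graded compound and incubated 72 h at 37 °C, 5% CO2. Viability by CCK-8 absorbance at 450 nm, normalized to DMSO. GI50 from dose–response fit.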

[4] = Selectivity ratio, ratio of inhibition of wild type TEL fused c-KIT (unknown origin) transfected in mouse BAF3 cells assessed as growth inhibition to inhibition of TEL fused c-KIT T670I mutant (unknown origin) transfected in mouse BAF3 cells assessed as growth inhibition; set-up: species or system Homo sapiens; outline: as §1
[5] = tested on: Mast/stem cell growth factor receptor Kit (Homo sapiens), P10721 [V559D,T670I]; assay: Inhibition of TEL fused c-KIT T670I/V559D double mutant (unknown origin) transfected in mouse BAF3 cells assessed as growth inhibition after 72 hrs by CCK8 assay; format: cell-based; outline: as §2
Chain of Mast/stem cell growth factor receptor Kit (Homo sapiens), P10721 [V559D,T670I] (P10721 whole entry V559D/T670I, the tested form may be a part): as the sequence (P10721 whole entry, the tested form may be a part) above, with V559D, T670I counted along it

[6] = tested on: Mast/stem cell growth factor receptor Kit (Homo sapiens), P10721 [V654A]; assay: Inhibition of TEL fused c-KIT V654A mutant (unknown origin) transfected in mouse BAF3 cells assessed as growth inhibition after 72 hrs by CCK8 assay; format: cell-based; outline: as §2
Chain of Mast/stem cell growth factor receptor Kit (Homo sapiens), P10721 [V654A] (P10721 whole entry V654A, the tested form may be a part): as the sequence (P10721 whole entry, the tested form may be a part) above, with V654A counted along it

[7] = tested on: Mast/stem cell growth factor receptor Kit (Homo sapiens), P10721 [D820E]; assay: Inhibition of TEL fused c-KIT D820E mutant (unknown origin) transfected in mouse BAF3 cells assessed as growth inhibition after 72 hrs by CCK8 assay; format: cell-based; outline: as §2
Chain of Mast/stem cell growth factor receptor Kit (Homo sapiens), P10721 [D820E] (P10721 whole entry D820E, the tested form may be a part): as the sequence (P10721 whole entry, the tested form may be a part) above, with D820E counted along it

[8] = tested on: Mast/stem cell growth factor receptor Kit (Homo sapiens), P10721 [D816V]; assay: Inhibition of TEL fused c-KIT D816V mutant (unknown origin) transfected in mouse BAF3 cells assessed as growth inhibition after 72 hrs by CCK8 assay; format: cell-based; outline: as §2
Chain of Mast/stem cell growth factor receptor Kit (Homo sapiens), P10721 [D816V] (P10721 whole entry D816V, the tested form may be a part): as the sequence (P10721 whole entry, the tested form may be a part) above, with D816V counted along it

[9] = tested on: Mast/stem cell growth factor receptor Kit (Homo sapiens), P10721 [N822K]; assay: Inhibition of TEL fused c-KIT N822K mutant (unknown origin) transfected in mouse BAF3 cells assessed as growth inhibition after 72 hrs by CCK8 assay; format: cell-based; outline: as §2
Chain of Mast/stem cell growth factor receptor Kit (Homo sapiens), P10721 [N822K] (P10721 whole entry N822K, the tested form may be a part): as the sequence (P10721 whole entry, the tested form may be a part) above, with N822K counted along it

[10] = tested on: Mast/stem cell growth factor receptor Kit (Homo sapiens), P10721 [A829P]; assay: Inhibition of TEL fused c-KIT A829P mutant (unknown origin) transfected in mouse BAF3 cells assessed as growth inhibition after 72 hrs by CCK8 assay; format: cell-based; outline: as §2
Chain of Mast/stem cell growth factor receptor Kit (Homo sapiens), P10721 [A829P] (P10721 whole entry A829P, the tested form may be a part): as the sequence (P10721 whole entry, the tested form may be a part) above, with A829P counted along it

[11] = tested on: Mast/stem cell growth factor receptor Kit (Homo sapiens), P10721 [V559D,V654A]; assay: Inhibition of TEL fused c-KIT V654A/V559D double mutant (unknown origin) transfected in mouse BAF3 cells assessed as growth inhibition after 72 hrs by CCK8 assay; format: cell-based; outline: as §2
Chain of Mast/stem cell growth factor receptor Kit (Homo sapiens), P10721 [V559D,V654A] (P10721 whole entry V559D/V654A, the tested form may be a part): as the sequence (P10721 whole entry, the tested form may be a part) above, with V559D, V654A counted along it

[12] = tested on: Mast/stem cell growth factor receptor Kit (Homo sapiens), P10721 [D816H]; assay: Inhibition of TEL fused c-KIT D816H mutant (unknown origin) transfected in mouse BAF3 cells assessed as growth inhibition after 72 hrs by CCK8 assay; format: cell-based; outline: as §2
Chain of Mast/stem cell growth factor receptor Kit (Homo sapiens), P10721 [D816H] (P10721 whole entry D816H, the tested form may be a part): as the sequence (P10721 whole entry, the tested form may be a part) above, with D816H counted along it

[13] = tested on: Mast/stem cell growth factor receptor Kit (Homo sapiens), P10721 [V559G]; assay: Inhibition of TEL fused c-KIT V559G mutant (unknown origin) transfected in mouse BAF3 cells assessed as growth inhibition after 72 hrs by CCK8 assay; format: cell-based; outline: as §2
Chain of Mast/stem cell growth factor receptor Kit (Homo sapiens), P10721 [V559G] (P10721 whole entry V559G, the tested form may be a part): as the sequence (P10721 whole entry, the tested form may be a part) above, with V559G counted along it

[14] = tested on: Mast/stem cell growth factor receptor Kit (Homo sapiens), P10721 [V559D]; assay: Inhibition of TEL fused c-KIT V559D mutant (unknown origin) transfected in mouse BAF3 cells assessed as growth inhibition after 72 hrs by CCK8 assay; format: cell-based; outline: as §2
Chain of Mast/stem cell growth factor receptor Kit (Homo sapiens), P10721 [V559D] (P10721 whole entry V559D, the tested form may be a part): as the sequence (P10721 whole entry, the tested form may be a part) above, with V559D counted along it

[15] = tested on: Mast/stem cell growth factor receptor Kit (Homo sapiens), P10721 [V559A]; assay: Inhibition of TEL fused c-KIT V559A mutant (unknown origin) transfected in mouse BAF3 cells assessed as growth inhibition after 72 hrs by CCK8 assay; format: cell-based; outline: as §2
Chain of Mast/stem cell growth factor receptor Kit (Homo sapiens), P10721 [V559A] (P10721 whole entry V559A, the tested form may be a part): as the sequence (P10721 whole entry, the tested form may be a part) above, with V559A counted along it

[16] = tested on: Mast/stem cell growth factor receptor Kit (Homo sapiens), P10721 [L576P]; assay: Inhibition of TEL fused c-KIT L576P mutant (unknown origin) transfected in mouse BAF3 cells assessed as growth inhibition after 72 hrs by CCK8 assay; format: cell-based; outline: as §2
Chain of Mast/stem cell growth factor receptor Kit (Homo sapiens), P10721 [L576P] (P10721 whole entry L576P, the tested form may be a part): as the sequence (P10721 whole entry, the tested form may be a part) above, with L576P counted along it

SMILES	GI50 [2] [nM]	GI50 [3] [nM]	GI50 at 72 h [1] [nM]	also measured
O=C(CC(=O)Nc1ccc2cn[nH]c2c1)Nc1ccc(Cl)c(C(F)(F)F)c1	> 10000	2670	> 10000	
O=C(Nc1ccc2c(/C=C/c3ccccn3)n[nH]c2c1)c1ccc(Cl)c(C(F)(F)F)c1	2970	1710	1710	
Cc1ccc(-c2n[nH]c3cc(NC(=O)CC(=O)Nc4ccc(Cl)c(C(F)(F)F)c4)ccc23)cn1	183	59	4910	
CNC(=O)c1ccc(-c2n[nH]c3cc(NC(=O)CC(=O)Nc4ccc(Cl)c(C(F)(F)F)c4)ccc23)cc1	338	57	> 10000	RatioGI50 [4]: 6
CN1CCN(c2ccc(-c3n[nH]c4cc(NC(=O)CC(=O)Nc5ccc(Cl)c(C(F)(F)F)c5)ccc34)cc2)CC1	25	12	1350	
O=C(Nc1ccc(Cl)c(C(F)(F)F)c1)C1(C(=O)Nc2ccc3c(/C=C/c4ccccn4)n[nH]c3c2)CC1	1000	230	> 10000	
NC(=O)c1cccc(-c2n[nH]c3cc(NC(=O)CC(=O)Nc4ccc(Cl)c(C(F)(F)F)c4)ccc23)c1	1550	339	> 10000	
CN1CCN(Cc2ccc(-c3n[nH]c4cc(NC(=O)CC(=O)Nc5ccc(Cl)c(C(F)(F)F)c5)ccc34)cc2)CC1	19	12	911	
Cc1n[nH]c2cc(NC(=O)CC(=O)Nc3ccc(Cl)c(C(F)(F)F)c3)ccc12	> 10000	1880	> 10000	
CNC(=O)c1cncc(-c2n[nH]c3cc(NC(=O)CC(=O)Nc4ccc(Cl)c(C(F)(F)F)c4)ccc23)c1	> 10000	4840	> 10000	
O=C(CC(=O)Nc1ccc2c(-c3cccnc3)n[nH]c2c1)Nc1ccc(Cl)c(C(F)(F)F)c1	320	45	> 10000	RatioGI50 [4]: 7 - 15
CNC(=O)c1ccccc1Sc1ccc2c(/C=C/c3ccccn3)n[nH]c2c1 [AXITINIB]	105	108		GI50 [5]: 129 nM; GI50 [6]: 14 nM; GI50 [7]: 156 nM; GI50 [8]: 2020 nM; GI50 [9]: 1720 nM; GI50 [10]: 406 nM; GI50 [11]: 13 nM; GI50 [12]: 1820 nM; GI50 [13]: 2 nM; GI50 [14]: 12 nM; GI50 [15]: 5 nM; GI50 [16]: 7 nM
Cn1cc(-c2n[nH]c3cc(NC(=O)CC(=O)Nc4ccc(Cl)c(C(F)(F)F)c4)ccc23)cn1	350	23	> 10000	RatioGI50 [4]: 7 - 15
O=C(CC(=O)Nc1ccc2c(-c3cccc(F)c3)n[nH]c2c1)Nc1ccc(Cl)c(C(F)(F)F)c1	1120	179	> 10000	

Now from value to compound, other results behind:

GI50 [2] [nM]	GI50 [3] [nM]	SMILES	GI50 at 72 h [1] [nM]	also measured
3460	847	O=C(CC(=O)Nc1cc(F)ccc1F)Nc1ccc2c(/C=C/c3ccccn3)n[nH]c2c1	5080	
554	111	O=C(CC(=O)Nc1ccc2c(/C=C/c3ccccn3)n[nH]c2c1)Nc1ccc(F)cc1	5860	
1870	399	O=C(CC(=O)Nc1ccc2c(/C=C/c3ccccn3)n[nH]c2c1)Nc1cc(F)cc(F)c1	4240	
25	2	O=C(CC(=O)Nc1ccc2c(/C=C/c3ccccn3)n[nH]c2c1)Nc1ccc(Cl)c(C(F)(F)F)c1	7400	RatioGI50 [4]: 12
2740	234	COc1cccc(NC(=O)CC(=O)Nc2ccc3c(/C=C/c4ccccn4)n[nH]c3c2)c1	> 10000	
2160	312	O=C(CC(=O)Nc1ccccc1F)Nc1ccc2c(/C=C/c3ccccn3)n[nH]c2c1	5090	
2220	117	O=C(CC(=O)Nc1ccc2c(/C=C/c3ccccn3)n[nH]c2c1)Nc1ccccc1	6720	RatioGI50 [4]: 19
2950	1300	O=C(CC(=O)Nc1c(F)c(F)c(F)c(F)c1F)Nc1ccc2c(/C=C/c3ccccn3)n[nH]c2c1	3680	
> 10000	6170	CN1CCN(c2cccc(NC(=O)CC(=O)Nc3ccc4c(/C=C/c5ccccn5)n[nH]c4c3)c2)CC1	> 10000	
1430	170	Cc1cccc(NC(=O)CC(=O)Nc2ccc3c(/C=C/c4ccccn4)n[nH]c3c2)c1	> 10000	
943	113	O=C(CC(=O)Nc1ccc2c(/C=C/c3ccccn3)n[nH]c2c1)Nc1cccc(Br)c1	6090	
216	86	O=C(CC(=O)Nc1ccc2c(/C=C/c3ccccn3)n[nH]c2c1)Nc1cccc(C(F)(F)F)c1	> 10000	
3870	594	CN(C)c1cccc(NC(=O)CC(=O)Nc2ccc3c(/C=C/c4ccccn4)n[nH]c3c2)c1	> 10000	
1600	1150	O=C(Nc1ccc(Cl)c(C(F)(F)F)c1)Nc1ccc2c(/C=C/c3ccccn3)n[nH]c2c1	1900	
5500	3180	O=C(Cc1ccc(Cl)c(C(F)(F)F)c1)Nc1ccc2c(/C=C/c3ccccn3)n[nH]c2c1	3790	
923	111	O=C(CC(=O)Nc1ccc2c(/C=C/c3ccccn3)n[nH]c2c1)Nc1cccc(Cl)c1	3610	
